Assays:
[1] = system: human chronic myelogenous K562 leukemia cells; test: Cell proliferation analysis, K562 cells; format: cell-based; details: for IC50: Homo sapiens, K562, 24 h, read-out: IC50 K562
How it was run: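 K562 cells grown in RPMI 1640 with 10% FCS, 2 mM L-glutamine, […] and penicillin/streptomycin at 37°C, 5% CO2. DMSO stocks (1 mg/mL) diluted in medium. Cells (1×10^4/well) exposed to increasing concentrations for 24 h at 37°C, then counted electronically. IC50 is 50% growth inhibition vs untreated controls. Duplicate cultures per concentration, repeated experiments, mean ± SE.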

[2] = system: murine lymphocytic L1210 leukemia cells; test: Cell proliferation analysis, L1210 cells; format: cell-based; details: for IC50: Mus musculus, L1210, 24 h, read-out: IC50 L1210
How it was run: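 Murine L1210 cells maintained at 1×10^6 cells/mL in RPMI 1640 with 10% FCS, 2 mM L-glutamine, […] and penicillin/streptomycin (37 °C, 5% CO2). DMSO stocks (1 mg/mL) diluted in medium. 1×10^4 cells/well exposed to increasing concentrations for 24 h at 37 °C; cell number/mL counted on a Coulter counter. IC50 relative to untreated controls, duplicate cultures per concentration, mean ± SE of ≥3 independent experiments.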

tubulin = test: Inhibition of [3H]colchicine binding to tubulin; details: combretastatin A-4 at 1 μM; generally observed
How it was run: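 Purified tubulin incubated with [3H]colchicine and test compound for 10 min at 37 °C. Read-out is percent inhibition of radiolabelled colchicine binding. Combretastatin A-4 served as reference at 1 μM.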

Compound	IC50 [1]	IC50 [2]	further results
COc1cc(C(=O)c2oc3ccccc3c2NC(C)=O)cc(OC)c1OC [Compound 3a, N-[2-(3,4,5-Trimethoxybenzoyl)-1-benzofuran-3-yl]acetamide]	> 100000 nM		
COc1cc(C(=O)c2sc3c(C)cccc3c2NC(=O)CBr)cc(OC)c1OC [Compound 3aa, 2-Bromo-N-[7-methyl-2-(3,4,5-trimethoxybenzoyl)-1-benzothien-3-yl]acetamide]	490 ± 80 nM		
COc1cc(C(=O)c2sc3c(C)cccc3c2NC(=O)CI)cc(OC)c1OC [Compound 3ab, 2-Iodo-N-[7-methyl-2-(3,4,5-trimethoxybenzoyl)-1-benzothien-3-yl]acetamide]	550 ± 10 nM		
COc1cc(C(=O)c2oc3ccccc3c2NC(=O)CCl)cc(OC)c1OC [Compound 3b, 2-Chloro-N-[2-(3,4,5-trimethoxybenzoyl)-1-benzofuran-3-yl]acetamide]	45800 ± 1500 nM		
COc1cc(C(=O)c2oc3ccccc3c2NC(=O)CBr)cc(OC)c1OC [Compound 3c, 2-Bromo-N-[2-(3,4,5-trimethoxybenzoyl)-1-benzofuran-3-yl]acetamide]	12800 ± 510 nM	4560 ± 640 nM	
COc1cc(C(=O)c2oc3ccccc3c2NC(=O)CI)cc(OC)c1OC [Compound 3d, 2-Iodo-N-[2-(3,4,5-trimethoxybenzoyl)-1-benzofuran-3-yl]acetamide]	2210 ± 90 nM		fold more potent than the bromine 3c ([1]; antiproliferative activity, K562 and L1210 cells): 6 fold
COc1ccc2oc(C(=O)c3cc(OC)c(OC)c(OC)c3)c(NC(C)=O)c2c1 [Compound 3e, N-[5-Methoxy-2-(3,4,5-trimethoxybenzoyl)-1-benzofuran-3-yl]acetamide]	58100 ± 1300 nM		
COc1ccc2oc(C(=O)c3cc(OC)c(OC)c(OC)c3)c(NC(=O)CCl)c2c1 [Compound 3f, 2-Chloro-N-[5-methoxy-2-(3,4,5-trimethoxy-benzoyl)-1-benzofuran-3-yl]acetamide]	60900 ± 2400 nM		
COc1ccc2oc(C(=O)c3cc(OC)c(OC)c(OC)c3)c(NC(=O)CBr)c2c1 [Compound 3g, 2-Bromo-N-[5-methoxy-2-(3,4,5-trimethoxybenzoyl)-1-benzofuran-3-yl]acetamide]	53400 ± 2600 nM		
COc1ccc2oc(C(=O)c3cc(OC)c(OC)c(OC)c3)c(NC(=O)CI)c2c1 [Compound 3h, 2-Iodo-N-[5-methoxy-2-(3,4,5-trimethoxybenzoyl)-1-benzofuran-3-yl]acetamide]	49200 ± 1800 nM	520 ± 30 nM	
COc1cc(C(=O)c2oc3c(OC)cccc3c2NC(C)=O)cc(OC)c1OC [Compound 3m, N-[7-Methoxy-2-(3,4,5-trimethoxybenzoyl)-1-benzofuran-3-yl]acetamide]	48100 ± 2600 nM		
COc1cc(C(=O)c2oc3c(OC)cccc3c2NC(=O)CCl)cc(OC)c1OC [Compound 3n, 2-Chloro-N-[7-methoxy-2-(3,4,5-trimethoxybenzoyl)-1-benzofuran-3-yl]acetamide]	82700 ± 5600 nM		
COc1cc(C(=O)c2oc3c(OC)cccc3c2NC(=O)CBr)cc(OC)c1OC [Compound 3o, 2-Bromo-N-[7-methoxy-2-(3,4,5-trimethoxybenzoyl)-1-benzofuran-3-yl]acetamide]	> 100000 nM		
COc1cc(C(=O)c2oc3c(OC)cccc3c2NC(=O)CI)cc(OC)c1OC [Compound 3p, 2-Iodo-N-[7-methoxy-2-(3,4,5-trimethoxybenzoyl)-1-benzofuran-3-yl]acetamide]	6960 ± 1120 nM	42800 ± 3770 nM	
COc1cc(C(=O)c2sc3ccccc3c2NC(C)=O)cc(OC)c1OC [Compound 3q, N-[2-(3,4,5-Trimethoxybenzoyl)-1-benzothien-3-yl] acetamide]	630 ± 40 nM		
COc1cc(C(=O)c2sc3ccccc3c2NC(=O)CCl)cc(OC)c1OC [Compound 3r, 2-Chloro-N-[2-(3,4,5-trimethoxybenzoyl)-1-benzothien-3-yl]acetamide]	600 ± 20 nM		
COc1cc(C(=O)c2sc3ccccc3c2NC(=O)CBr)cc(OC)c1OC [Compound 3s, 2-Bromo-N-[2-(3,4,5-trimethoxybenzoyl)-1-benzothien-3-yl]acetamide]	610 ± 40 nM	500 ± 10 nM	
COc1cc(C(=O)c2sc3ccccc3c2NC(=O)CI)cc(OC)c1OC [Compound 3t, 2-Iodo-N-[2-(3,4,5-trimethoxybenzoyl)-1-benzothien-3-yl]acetamide]	760 ± 20 nM	580 ± 90 nM	
COc1cc(C(=O)c2sc3cc(C)ccc3c2NC(C)=O)cc(OC)c1OC [Compound 3u, N-[6-Methyl-2-(3,4,5-trimethoxybenzoyl)-1-benzothien-3-yl]acetamide]	700 ± 10 nM		
COc1cc(C(=O)c2sc3cc(C)ccc3c2NC(=O)CCl)cc(OC)c1OC [Compound 3v, 2-Chloro-N-[6-methyl-2-(3,4,5-trimethoxybenzoyl)-1-benzothien-3-yl]acetamide]	80 nM		
COc1cc(C(=O)c2sc3cc(C)ccc3c2NC(=O)CBr)cc(OC)c1OC [Compound 3w, 2-Bromo-N-[6-methyl-2-(3,4,5-trimethoxybenzoyl)-1-benzothien-3-yl]acetamide]	500 ± 80 nM		
COc1cc(C(=O)c2sc3cc(C)ccc3c2NC(=O)CI)cc(OC)c1OC [Compound 3x, 2-Iodo-N-[6-methyl-2-(3,4,5-trimethoxybenzoyl)-1-benzothien-3-yl]acetamide]	610 ± 10 nM	440 ± 70 nM	
COc1cc(C(=O)c2sc3c(C)cccc3c2NC(C)=O)cc(OC)c1OC [Compound 3y, N-[7-Methyl-2-(3,4,5-trimethoxybenzoyl)-1-benzothien-3-yl]acetamide]	32 nM		
COc1cc(C(=O)c2sc3c(C)cccc3c2NC(=O)CCl)cc(OC)c1OC [Compound 3z, 2-Chloro-N-[7-methyl-2-(3,4,5-trimethoxybenzoyl)-1-benzothien-3-yl]acetamide]	40 ± 20 nM	50 nM	
COc1cc(C(=O)c2sc3cc(C)ccc3c2NC(=O)CO[N+](=O)[O-])cc(OC)c1OC [Compound 4c, 2-{[6-Methyl-2-(3,4,5-trimethoxybenzoyl)-1-benzothien-3-yl]amino}-2-oxoethyl nitrate]	30 ± 20 nM	280 ± 30 nM	fold increase in potency relative to 4b ([1]; against K562 cells): 20 fold
C=C(Br)C(=O)Nc1c(C(=O)c2cc(OC)c(OC)c(OC)c2)oc2ccccc12 [Compound 5a, 2-Bromo-N-[2-(3,4,5-trimethoxybenzoyl)-1-benzofuran-3-yl]acrylamide]	5100 ± 70 nM	530 nM	fold more active than amino counterpart 2a ([2]; against L1210 cells): 60 fold
C=C(Br)C(=O)Nc1c(C(=O)c2cc(OC)c(OC)c(OC)c2)oc2c(OC)cccc12 [Compound 5d, 2-Bromo-N-[7-methoxy-2-(3,4,5-trimethoxybenzoyl)-1-benzofuran-3-yl]acrylamide]	55900 ± 4600 nM	26800 ± 3200 nM	
C=C(Br)C(=O)Nc1c(C(=O)c2cc(OC)c(OC)c(OC)c2)sc2cc(C)ccc12 [Compound 5f, 2-Bromo-N-[6-methyl-2-(3,4,5-trimethoxybenzoyl)-1-benzothien-3-yl]acrylamide]	940 ± 60 nM	59 nM	
COc1ccc(/C=C\c2cc(OC)c(OC)c(OC)c2)cc1O [combretastatin A-4, reference compound]			Inhibition of colchicine binding (tubulin): 85–90%

The next lines start with results.

IC50 [1]	Compound	IC50 [2]	further results
31400 ± 1000 nM	COc1cc(C(=O)c2oc3ccccc3c2NC(=O)CO[N+](=O)[O-])cc(OC)c1OC [Compound 4a, 2-Oxo-2-{[2-(3,4,5-trimethoxybenzoyl)-1-benzofuran-3-yl]amino}ethyl nitrate]		
550 ± 50 nM	COc1cc(C(=O)c2sc3ccccc3c2NC(=O)CO[N+](=O)[O-])cc(OC)c1OC [Compound 4b, 2-Oxo-2-{[2-(3,4,5-trimethoxybenzoyl)-1-benzothien-3-yl]amino}ethyl nitrate]		
50 ± 10 nM	COc1cc(C(=O)c2sc3c(C)cccc3c2NC(=O)CO[N+](=O)[O-])cc(OC)c1OC [Compound 4d, 2-{[7-Methyl-2-(3,4,5-trimethoxybenzoyl)-1-benzothien-3-yl]amino}-2-oxoethyl nitrate]		fold more potent than 4c ([2]; against L1210 cells): about 5 fold
> 100000 nM	C=C(Br)C(=O)Nc1c(C(=O)c2cc(OC)c(OC)c(OC)c2)oc2ccc(OC)cc12 [Compound 5b, 2-Bromo-N-[5-methoxy-2-(3,4,5-trimethoxybenzoyl)-1-benzofuran-3-yl]acrylamide]		
25900 ± 2300 nM	C=C(Br)C(=O)Nc1c(C(=O)c2cc(OC)c(OC)c(OC)c2)oc2cc(OC)ccc12 [Compound 5c, 2-Bromo-N-[6-methoxy-2-(3,4,5-trimethoxybenzoyl)-1-benzofuran-3-yl]acrylamide]		
580 ± 30 nM	C=C(Br)C(=O)Nc1c(C(=O)c2cc(OC)c(OC)c(OC)c2)sc2ccccc12 [Compound 5e, 2-Bromo-N-[2-(3,4,5-trimethoxybenzoyl)-1-benzothien-3-yl]acrylamide]		
490 ± 30 nM	C=C(Br)C(=O)Nc1c(C(=O)c2cc(OC)c(OC)c(OC)c2)sc2c(C)cccc12 [Compound 5g, 2-Bromo-N-[7-methyl-2-(3,4,5-trimethoxybenzoyl)-1-benzothien-3-yl]acrylamide]		
